The record followed here is ChEMBL document CHEMBL1833790, “N-(2-{3-[3,5-bis(trifluoromethyl)phenyl]ureido}ethyl)-glycyrrhetinamide (6b): a novel anticancer glycyrrhetinic acid derivative that targets the proteasome and displays anti-kinase activity” (J Med Chem, 2011).

In one series the test system is B16-F10. As to the kind of experiment: Growth inhibition in mouse B16F10 after 3 days by MTT assay. As to conditions: B16-F10, 72 h. It counts as functional. Summed up: (§1)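 Cells grown in RPMI with 10% heat-inactivated FCS, 4 mM glutamine, gentamicin and penicillin–streptomycin. Drug exposure 3 days, growth read by MTT colorimetric assay. Nine concentrations from 0.01 to 100 μM in semilog steps, six replicates each; IC50 derived per cell line.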
For orientation: Tetrazolium assays rely on reduction of a dye to a coloured formazan, in cell work by metabolically active cells.

The test system of a further series is SK-MEL-28. As to the kind of experiment: Growth inhibition in apoptosis-resistant human SK-MEL-28 after 3 days by MTT assay. It counts as functional. The note with it: SK-MEL-28, 72 h. Summed up:
as §1

The next series has as its system A549. As to the kind of experiment: Growth inhibition in apoptosis-resistant human A549 after 3 days by MTT assay. It counts as functional. As to conditions: A549, 72 h. The method, boiled down: as §1
A short description of series [1]: Growth inhibition in apoptosis-resistant human U373 after 3 days by MTT assay. As to conditions: U373 MG, 72 h. It counts as functional, U-373MG ATCC. Summed up: as §1
For another series, the system named is MCF7. As to the kind of experiment: Growth inhibition in apoptosis-sensitive human MCF7 after 3 days by MTT assay. It counts as functional. The note with it: MCF7, 72 h. The method, boiled down:
as §1

Series [2] is described as follows: Chemical stability of the compound in MEM cell culture medium after 7 days by HPLC analysis. It counts as physicochemical. As to conditions: read-out: Stability. Summed up:
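Compound incubated in MEM culture medium at 37 °C for 7 days, then analysed by HPLC on RX-C8 (5 μm) column with MeOH–water 90:10 (0.1% TFA), diode-array detection. Expressed as % of incubated compound recovered.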

The next series concerns Hs 683. As to the kind of experiment: Growth inhibition in apoptosis-sensitive human Hs683 after 3 days by MTT assay. It counts as functional. The note with it: Hs 683, 72 h. Summed up: as §1
In the next series the test system is PC-3. As to the kind of experiment: Growth inhibition in apoptosis-sensitive human PC3 after 3 days by MTT assay. It counts as functional. The note with it: PC-3, 72 h. The method, boiled down:
as §1

The test system of another series is T98G. Briefly: Growth inhibition in apoptosis-resistant human T98G after 3 days by MTT assay. The class given is functional. As to conditions: 72 h. Summed up: as §1
For series [3], the system named is U-373MG ATCC. Briefly: Inhibition of caspase-like activity of 20S proteasome in human U373 cells at 0.5 uM after 2 days by bioluminescence assay. It counts as cell-based. The method, boiled down:
(§2)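 U373 GBM cells seeded at 5000 cells/mL and grown 48 h, then treated for two days. Cells washed in PBS and permeabilised with 0.025% digitonin. Proteasome-Glo reagent added with Suc-LLVY-Glo (chymotrypsin-like), Z-LRR-Glo (trypsin-like) or Z-nLPnLD-Glo (caspase-like) substrate. Luminescence read after 10 min in the dark and normalised to a parallel MTT viability assay; triplicates. MG-132 at 0.5 μM used as reference.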

Series [4] concerns U-373MG ATCC. Briefly: Inhibition of caspase-like activity of 20S proteasome in human U373 cells at 7 uM after 2 days by bioluminescence assay. It counts as cell-based. Summed up: as §2
Series [5] has as its system U-373MG ATCC. As to the kind of experiment: Inhibition of trypsin-like activity of 20S proteasome in human U373 cells at 0.5 uM after 2 days by bioluminescence assay. It counts as cell-based. The method, boiled down:
as §2

Series [6] deals with U-373MG ATCC. Briefly: Inhibition of caspase-like activity of 20S proteasome in human U373 cells at 60 uM after 2 days by bioluminescence assay. The class given is cell-based. The method, boiled down: as §2
Series [7] deals with U-373MG ATCC. Briefly: Inhibition of trypsin-like activity of 20S proteasome in human U373 cells at 60 uM after 2 days by bioluminescence assay. The class given is cell-based. Summed up: as §2
The subject of series [8] is U-373MG ATCC. As to the kind of experiment: Inhibition of chymotrypsin-like activity of 20S proteasome in human U373 cells at 0.5 uM after 2 days by bioluminescence assay. The class given is cell-based. Summed up: as §2
For series [9], the system named is U-373MG ATCC. Briefly: Inhibition of chymotrypsin-like activity of 20S proteasome in human U373 cells at 60 uM after 2 days by bioluminescence assay. It counts as cell-based. The method, boiled down: as §2
For series [10], the system named is U-373MG ATCC. As to the kind of experiment: Inhibition of trypsin-like activity of 20S proteasome in human U373 cells at 7 uM after 2 days by bioluminescence assay. The class given is cell-based. The method, boiled down:
as §2

Series [11] relates to U-373MG ATCC. Briefly: Inhibition of chymotrypsin-like activity of 20S proteasome in human U373 at 7 uM after 2 days by bioluminescence assay. It counts as cell-based. Summed up:
as §2

The structures appear in SMILES notation. Calls of active or inactive are those of the source. The calls are words filed in the database; no cut-off is given here. Peptide text beside a SMILES is read from it. * marks the point of attachment. Cbz = O=C(OCc1ccccc1)*

In general, GI50 refers to the concentration at which growth is held to half of that of the control. Low readings indicate more potent growth inhibition, high ones less potent growth inhibition. In the case of `CC(C)(C)OC(=O)NCCNC(=O)[C@@]1(C)CC[C@]2(C)CC[C@]3(C)C(=CC(=O)[C@@H]4[C@@]5(C)CC[C@H](O)C(C)(C)[C@@H]5CC[C@]43C)[C@@H]2C1`, the GI50 was 48 µM with B16-F10; 60 µM with SK-MEL-28; 43 µM with A549; 57 µM in [1]; 37 µM with MCF7; 63 µM with Hs 683. Further, the GI50 in the series on PC-3 stood at 41 µM; in the series with T98G, 73 µM. The remaining at 168 h in series [2] turned out to be 93%.
With `CC1(C)[C@@H](O)CC[C@]2(C)[C@H]3C(=O)C=C4[C@@H]5C[C@@](C)(C(=O)NCCNC(=O)c6ccc(C#N)cc6)CC[C@]5(C)CC[C@@]4(C)[C@]3(C)CC[C@@H]12`, the 50% growth inhibitory concentration (GI50) in the series with B16-F10 was 31 µM; with SK-MEL-28, 35 µM; in the series with A549, 68 µM; in series [1] it was 76 µM; in the series on MCF7, 27 µM; in the series on Hs 683 it was 67 µM. The values for the GI50 in the series with PC-3 and with T98G were 72 µM and 77 µM, respectively. In [2], the remaining at 168 h is 92%.
For `CC1(C)[C@@H](O)CC[C@]2(C)[C@H]3C(=O)C=C4[C@@H]5C[C@@](C)(C(=O)NCCc6ccc(F)cc6)CC[C@]5(C)CC[C@@]4(C)[C@]3(C)CC[C@@H]12`, the GI50 with B16-F10 turned out to be 32 µM; with SK-MEL-28, 82 µM; with A549 it was 33 µM; in series [1], 42 µM; with MCF7, 31 µM; with Hs 683 it was 56 µM. The GI50 stood at 33 µM in the series with PC-3 and 46 µM with T98G. In addition, the remaining at 168 h in series [2] came out at 95%.
In the case of `CC(C)C[C@@H](C=O)NC(=O)[C@H](CC(C)C)NC(=O)[C@H](CC(C)C)NC(=O)OCc1ccccc1` (Cbz-Leu-Leu-Leu-aldehyde), the inhibition result in the series on U-373MG ATCC [3], with U-373MG ATCC [4], in the series with U-373MG ATCC [5], with U-373MG ATCC [6], in the series with U-373MG ATCC [7] and in the series on U-373MG ATCC [8] was “Active” throughout. Moreover, the inhibition result in the series on U-373MG ATCC [9], in the series on U-373MG ATCC [10] and in the series with U-373MG ATCC [11] was “Active” in each case.
Consider `CC1(C)[C@@H](O)CC[C@]2(C)[C@H]3C(=O)C=C4[C@@H]5C[C@@](C)(C(=O)NCCNC(=O)c6ccc(C(F)(F)F)cc6)CC[C@]5(C)CC[C@@]4(C)[C@]3(C)CC[C@@H]12`, for which the GI50 in the series on B16-F10 is 36 µM; in the series on SK-MEL-28, 49 µM; in the series with A549, 47 µM; in [1] it was 55 µM; in the series with MCF7, 28 µM; with Hs 683, 38 µM. Further, the GI50 in the series with PC-3 was 53 µM; in the series with T98G, 62 µM. In addition, the remaining at 168 h in series [2] turned out to be 95%.
On to `COc1cccc(C(=O)NCCNC(=O)[C@@]2(C)CC[C@]3(C)CC[C@]4(C)C(=CC(=O)[C@@H]5[C@@]6(C)CC[C@H](O)C(C)(C)[C@@H]6CC[C@]54C)[C@@H]3C2)c1`, for which the GI50 is 31 µM in the series on B16-F10; 42 µM with SK-MEL-28; 63 µM in the series with A549; 75 µM in [1]; 46 µM with MCF7; 58 µM in the series on Hs 683. In addition, the values for the GI50 with PC-3 and in the series on T98G were 72 µM and 77 µM, respectively. The remaining at 168 h in series [2] amounted to 99%.
In the case of `CC1(C)[C@@H](O)CC[C@]2(C)[C@H]3C(=O)C=C4[C@@H]5C[C@@](C)(C(=O)NCCNC(=O)Nc6ccccc6)CC[C@]5(C)CC[C@@]4(C)[C@]3(C)CC[C@@H]12`, the GI50 in the series on B16-F10 was 31 µM; with SK-MEL-28, 49 µM; in the series with A549 it was 29 µM; in [1], 30 µM; in the series with MCF7, 28 µM; in the series with Hs 683 it was 28 µM. For the same molecule, the GI50 with PC-3 amounted to 32 µM; with T98G, 30 µM. The remaining at 168 h in series [2] was 96%.
Consider `CCOC(=O)CCNC(=O)NCCNC(=O)[C@@]1(C)CC[C@]2(C)CC[C@]3(C)C(=CC(=O)[C@@H]4[C@@]5(C)CC[C@H](O)C(C)(C)[C@@H]5CC[C@]43C)[C@@H]2C1`, for which the GI50 in the series with B16-F10 turned out to be 41 µM; with SK-MEL-28, 65 µM; in the series on A549, 29 µM; in [1], 42 µM; with MCF7, 42 µM; in the series on Hs 683, 42 µM. In addition, the GI50 is 46 µM in the series on PC-3 and 71 µM in the series on T98G. Moreover, in series [2], the remaining at 168 h is 99%.
For `CSc1ccc(C(=O)NCCNC(=O)[C@@]2(C)CC[C@]3(C)CC[C@]4(C)C(=CC(=O)[C@@H]5[C@@]6(C)CC[C@H](O)C(C)(C)[C@@H]6CC[C@]54C)[C@@H]3C2)cc1`, the GI50 with B16-F10 turned out to be 31 µM; in the series on SK-MEL-28, 38 µM; in the series with A549, 37 µM; in series [1], 37 µM; with MCF7 it was 30 µM; with Hs 683 it was 36 µM. Also, the results for the GI50 with PC-3 and with T98G were 47 µM and 54 µM, respectively. For the same molecule, the remaining at 168 h in [2] came to 99%.
Regarding `CC1(C)[C@@H](O)CC[C@]2(C)[C@H]3C(=O)C=C4[C@@H]5C[C@@](C)(C(=O)NCCNC(=O)c6ccc(F)cc6)CC[C@]5(C)CC[C@@]4(C)[C@]3(C)CC[C@@H]12`, the GI50 was 28 µM in the series with B16-F10; 37 µM in the series on SK-MEL-28; 28 µM in the series on A549; 29 µM in series [1]; 25 µM in the series with MCF7; 31 µM in the series with Hs 683. In addition, the GI50 worked out at 30 µM in the series with PC-3 and 35 µM in the series with T98G. For the same molecule, the remaining at 168 h in [2] turned out to be 98%.
In the case of `CSCCCNC(=S)NCCNC(=O)[C@@]1(C)CC[C@]2(C)CC[C@]3(C)C(=CC(=O)[C@@H]4[C@@]5(C)CC[C@H](O)C(C)(C)[C@@H]5CC[C@]43C)[C@@H]2C1`, the concentration for 50% growth inhibition (GI50) worked out at 33 µM in the series with B16-F10; 33 µM with SK-MEL-28; 38 µM in the series with A549; 35 µM in [1]; 30 µM with MCF7; 36 µM in the series with Hs 683. Besides, the GI50 amounted to 39 µM in the series on PC-3 and 35 µM in the series on T98G. For the same molecule, the remaining at 168 h in series [2] stood at 93%.
Turning to `COc1ccc(CCNC(=O)[C@@]2(C)CC[C@]3(C)CC[C@]4(C)C(=CC(=O)[C@@H]5[C@@]6(C)CC[C@H](O)C(C)(C)[C@@H]6CC[C@]54C)[C@@H]3C2)cc1`, the 50% growth inhibitory concentration (GI50) in the series with B16-F10 is 31 µM; with SK-MEL-28, > 100 µM; in the series on A549, 37 µM; in series [1], 49 µM; with MCF7, 36 µM; in the series with Hs 683, 61 µM. Also, the GI50 in the series with PC-3 was found to be 34 µM; in the series with T98G it was 68 µM. Also, the remaining at 168 h in series [2] was found to be 91%.
